# Results from different studies.
# Protocols differ between the studies behind these lines.
# Tumor necrosis factor receptor superfamily member 9: Tumor necrosis factor receptor superfamily member 9 (Homo sapiens, UniProt Q07011)
Structure (SMILES),target,read-out,mode,method,setting,endpoint,result
CCCC[C@@H]1NC(=O)[C@H](Cc2ccc(O)cc2)NC(=O)[C@@H]2CCCN2C(=O)[C@H](CC(=O)O)NC(=O)[C@H](C)NC(=O)[C@H](Cc2ccccc2)NC(=O)[C@@H]2CSCCC(=O)N3CN(CN(C3)C(=O)CCSC[C@@H](C(=O)N[C@@H](CNC(=O)CCc3cn(CC(=O)N[C@H]4CSCCC(=O)N5CN6CN(C5)C(=O)CCSC[C@H](NC(=O)[C@@H](CC(=O)O)NC(=O)[C@H](Cc5cccc7ccccc57)NC(=O)[C@@H]5CCCN5C4=O)C(=O)N[C@@H](CCSC)C(=O)N[C@@H](CCCCNC(=N)N)C(=O)N[C@@H](CC(=O)O)C(=O)N[C@@H](Cc4c[nH]c5ccccc45)C(=O)N[C@@H](CO)C(=O)N[C@@H]([C@@H](C)O)C(=O)N4CCC[C@H]4C(=O)N4C[C@H](O)C[C@H]4C(=O)N[C@@H](Cc4c[nH]c5ccccc45)C(=O)N[C@H](C(N)=O)CSCCC6=O)nn3)C(N)=O)NC1=O)C(=O)CCSC[C@H](NC(C)=O)C(=O)N[C@@H](CC(C)(C)C)C(=O)N1CCC[C@H]1C(=O)N[C@@H](CCC(=O)O)C(=O)N[C@H](C)C(=O)N1CCC[C@H]1C(=O)N[C@@H](Cc1ccc(O)cc1)C(=O)N2,Tumor necrosis factor receptor superfamily member 9,binding,,SPR,,Kd,3.5 nM
Cc1cnc(-c2ccc(-c3ccc(NC(=O)Nc4c(F)cc(F)cc4F)cc3F)c3c2C(=O)NC3)[nH]1,"Myosin-IIIa (MYO3A, Homo sapiens, UniProt Q8NEV4)",binding,,competition with immobilised ligand,,Kd,13 nM
Cc1cc(Nc2cc3ncccc3c(N[C@@H]3C[C@H]4CC[C@@H](C3)N4CCC#N)n2)n[nH]1,"Macrophage colony-stimulating factor 1 receptor (CSF1R, Homo sapiens, UniProt P07333)",binding,,competition with immobilised ligand,,Kd,1100 nM
CNC(=O)c1cc2c(Oc3ccc(NC(=O)C4(C(=O)Nc5ccc(F)cc5)CC4)cc3)ccnc2cc1OC,"Hepatocyte growth factor receptor (MET, Homo sapiens, UniProt P08581, Y1230C)",enzyme activity,inhibitor,radiometric,,IC50,4 nM
CCCC[C@@H]1NC(=O)[C@H](Cc2ccc(O)cc2)NC(=O)[C@@H]2CCCN2C(=O)[C@H](CC(=O)O)NC(=O)[C@H](C)NC(=O)[C@H](Cc2ccccc2)NC(=O)[C@@H]2CSCCC(=O)N3CN(CN(C3)C(=O)CCSC[C@@H](C(=O)N[C@@H](CNC(=O)Cn3cc(CCC(=O)NCCC(=O)N(C)CC(=O)N(C)CC(=O)N(C)CC(=O)N(C)CC(=O)N(C)CC(=O)N(C)CC(=O)N(C)CC(=O)N(C)CC(=O)N(C)CC(=O)N(C)CC(=O)N[C@H]4CSCCC(=O)N5CN6CN(C5)C(=O)CCSC[C@H](NC(=O)[C@@H](CC(=O)O)NC(=O)[C@H](Cc5cccc7ccccc57)NC(=O)[C@@H]5CCCN5C4=O)C(=O)N[C@@H](CCSC)C(=O)N[C@@H](CCCCNC(=N)N)C(=O)N[C@@H](CC(=O)O)C(=O)N[C@@H](Cc4c[nH]c5ccccc45)C(=O)N[C@@H](CO)C(=O)N[C@@H]([C@@H](C)O)C(=O)N4CCC[C@H]4C(=O)N4C[C@H](O)C[C@H]4C(=O)N[C@@H](Cc4c[nH]c5ccccc45)C(=O)N[C@H](C(N)=O)CSCCC6=O)nn3)C(N)=O)NC1=O)C(=O)CCSC[C@H](NC(C)=O)C(=O)N[C@@H](CC(C)(C)C)C(=O)N1CCC[C@H]1C(=O)N[C@@H](CCC(=O)O)C(=O)N[C@H](C)C(=O)N1CCC[C@H]1C(=O)N[C@@H](Cc1ccc(O)cc1)C(=O)N2,Tumor necrosis factor receptor superfamily member 9,binding,,SPR,,Kd,4.9 nM
Cc1cc2nc3c(=O)[nH]c(=O)nc-3n(C[C@H](O)[C@H](O)[C@H](O)COP(=O)(O)OP(=O)(O)OC[C@H]3O[C@@H](n4cnc5c(N)ncnc54)[C@H](O)[C@@H]3O)c2cc1C,"Heterogeneous nuclear ribonucleoprotein H3 (Homo sapiens, UniProt P31942)",binding,,,lysate,Kd,19 nM
COC(=O)[C@H](Cc1c[nH]cn1)NC(=O)CN(CC(=O)O)Cc1ccc2ccccc2c1,"Insulin-degrading enzyme (IDE, Homo sapiens, UniProt P14735)",enzyme activity,inhibitor,fluorescence,,IC50,1200 nM
Nc1nc2c(ncn2[C@@H]2O[C@H](COP(=O)(O)OP(=O)(O)OP(=O)(O)OC[C@H]3O[C@@H](n4cnc5c(=O)[nH]c(N)nc54)[C@H](O)[C@@H]3O)[C@@H](O)[C@H]2O)c(=O)[nH]1,"Gem-associated protein 5 (Homo sapiens, UniProt Q8TEQ6)",binding,,ITC,,Kd,140000 nM
